The values that follow come from ChEMBL document CHEMBL4190191, “Cyclic Diarylheptanoids from Corylus avellana Green Leafy Covers: Determination of Their Absolute Configurations and Evaluation of Their Antioxidant and Antimicrobial Activities” (J Nat Prod, 2017).

In general, inhibition refers to how much of the control response was suppressed.

The subject of series [1] is Plasma. Put plainly: Antioxidant activity in human plasma assessed as inhibition of H2O2-induced lipid peroxidation at 10 uM after 30 mins by TBARS assay relative to control. The class given is functional, cell-free. An outline of the steps:
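Fresh plasma from medication-free donors was incubated for 30 min at 37 °C with compound (0.1–100 μM) plus 2 mM H2O2. Lipid peroxidation was quantified as TBARS. Data are from 5–9 independent experiments, as mean ± SD.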

In series [2] the test system is Plasma. The series can be described thus: Antioxidant activity in human plasma assessed as inhibition of H2O2/Fe2+-induced lipid peroxidation at 10 uM after 30 mins by TBARS assay relative to control. Type of series: functional, cell-free. Summed up: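 Human donor plasma was incubated for 30 min at 37 °C with compound at 10 μM plus 4.7 mM H2O2, 3.8 mM […] and 2.5 mM EDTA. Peroxidation was read as TBARS concentration.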

The next series relates to A549. The series can be described thus: Cytotoxicity against human A549 cells at 10 to 100 uM by MTT assay. Type of series: cell-based. Conditions: a549, 100 µM. An outline of the steps:
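A549 human lung adenocarcinoma cells were kept in DMEM with 10% FBS, 1% penicillin/streptomycin and 2 mM L-glutamine, at 37 °C under 5% CO2. Viability was measured by MTT assay after exposure to 10–100 μM.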

Series [3] in a line: Cytotoxicity against human DeFew cells at 10 to 100 uM by MTT assay. The class given is cell-based. Summed up: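 DeFew human B-lymphoma cells were maintained in RPMI 1640 with 10% FBS, 1% penicillin/streptomycin and 2 mM L-glutamine, in humidified 5% CO2 at 37 °C. Cells were exposed to 10–100 μM, and viability was read by MTT.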
For orientation: Tetrazolium assays rely on reduction of a dye to a coloured formazan, in cell work by metabolically active cells.

Series [4] concerns Escherichia coli. Put plainly: Antimicrobial activity against Escherichia coli DSM 8579 assessed as growth inhibition at 10 ug per disc after 24 to 48 hrs (reference value: 0 millimeter). The class given is functional. Conditions: read-out: DIZ.
Series [5] relates to Bacillus cereus. Put plainly: Antimicrobial activity against Bacillus cereus DSM 4384 assessed as growth inhibition at 10 ug per disc after 24 to 48 hrs (reference value: 0 millimeter). The conditions noted are these: read-out: DIZ. The class given is functional.
Series [6] relates to Bacillus cereus. The series can be described thus: Antimicrobial activity against Bacillus cereus DSM 4313 assessed as growth inhibition at 10 ug per disc after 24 to 48 hrs (reference value: 0 millimeter). The conditions noted are these: read-out: DIZ. The class given is functional.
The subject of series [7] is Pseudomonas aeruginosa. The series can be described thus: Antimicrobial activity against Pseudomonas aeruginosa DSM 50071 assessed as growth inhibition at 10 ug per disc after 24 to 48 hrs (reference value: 0 millimeter). Type of series: functional. Conditions: read-out: DIZ.
Series [8] deals with Staphylococcus aureus. The series can be described thus: Antimicrobial activity against Staphylococcus aureus DSM 25923 assessed as growth inhibition at 10 ug per disc after 24 to 48 hrs (reference value: 0 millimeter). Type of series: functional. Conditions: read-out: DIZ.
The test system of series [9] is Escherichia coli. Put plainly: Antimicrobial activity against Escherichia coli DSM 8579 assessed as growth inhibition at 20 ug per disc after 24 to 48 hrs (reference value: 0 millimeter). Conditions: read-out: DIZ. Type of series: functional.
In series [10] the test system is Bacillus cereus. Put plainly: Antimicrobial activity against Bacillus cereus DSM 4384 assessed as growth inhibition at 20 ug per disc after 24 to 48 hrs (reference value: 0 millimeter). Type of series: functional. The conditions noted are these: read-out: DIZ.
In series [11] the test system is Bacillus cereus. Put plainly: Antimicrobial activity against Bacillus cereus DSM 4313 assessed as growth inhibition at 20 ug per disc after 24 to 48 hrs (reference value: 0 millimeter). Conditions: read-out: DIZ. The class given is functional.
Series [12] has as its system Pseudomonas aeruginosa. Put plainly: Antimicrobial activity against Pseudomonas aeruginosa DSM 50071 assessed as growth inhibition at 20 ug per disc after 24 to 48 hrs (reference value: 0 millimeter). Conditions: read-out: DIZ. The class given is functional.
Series [13] deals with Staphylococcus aureus. The series can be described thus: Antimicrobial activity against Staphylococcus aureus DSM 25923 assessed as growth inhibition at 20 ug per disc after 24 to 48 hrs (reference value: 0 millimeter). The class given is functional. Conditions: read-out: DIZ.
Series [14] relates to Bacillus cereus. The series can be described thus: Antimicrobial activity against Bacillus cereus DSM 4384 assessed as growth inhibition at 40 ug per disc after 24 to 48 hrs (reference value: 0 millimeter). Type of series: functional. The conditions noted are these: read-out: DIZ.
The test system of series [15] is Escherichia coli. Put plainly: Antimicrobial activity against Escherichia coli DSM 8579 assessed as growth inhibition at 40 ug per disc after 24 to 48 hrs (reference value: 0 millimeter). The conditions noted are these: read-out: DIZ. The class given is functional.
The subject of series [16] is Bacillus cereus. The series can be described thus: Antimicrobial activity against Bacillus cereus DSM 4313 assessed as growth inhibition at 40 ug per disc after 24 to 48 hrs (reference value: 0 millimeter). Type of series: functional. Conditions: read-out: DIZ.
In series [17] the test system is Pseudomonas aeruginosa. Put plainly: Antimicrobial activity against Pseudomonas aeruginosa DSM 50071 assessed as growth inhibition at 40 ug per disc after 24 to 48 hrs (reference value: 0 millimeter). Type of series: functional. The conditions noted are these: read-out: DIZ.
The test system of series [18] is Staphylococcus aureus. The series can be described thus: Antimicrobial activity against Staphylococcus aureus DSM 25923 assessed as growth inhibition at 40 ug per disc after 24 to 48 hrs (reference value: 0 millimeter). The class given is functional. Conditions: read-out: DIZ.
The test system of series [19] is Bacillus cereus. The series can be described thus: Antimicrobial activity against Bacillus cereus DSM 4313 assessed per disc after 24 hrs by resazurin dye-based microtiter-plate assay. Type of series: functional. Summed up:
(§1)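 Resazurin microtiter-plate broth dilution. Samples in DMSO were twofold serially diluted in Mueller-Hinton broth with isosensitized broth and resazurin indicator. Bacteria were added to about 5 × 10^5 cfu/mL. Ciprofloxacin served as positive control and DMSO as negative control. Plates were run in triplicate at 37 °C for 24 h. MIC is the lowest concentration […].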

Series [20] concerns Bacillus cereus. Put plainly: Antimicrobial activity against Bacillus cereus DSM 4384 assessed per disc after 24 hrs by resazurin dye-based microtiter-plate assay. The class given is functional. Summed up: as §1
A general note: Alamar Blue is a resazurin reagent that responds to reducing activity.

Series [21] concerns Escherichia coli. Put plainly: Antimicrobial activity against Escherichia coli DSM 8579 assessed per disc after 24 hrs by resazurin dye-based microtiter-plate assay. The class given is functional. An outline of the steps:
as §1

Series [22] concerns Pseudomonas aeruginosa. The series can be described thus: Antimicrobial activity against Pseudomonas aeruginosa DSM 50071 assessed per disc after 24 hrs by resazurin dye-based microtiter-plate assay. Type of series: functional. An outline of the steps: as §1
Series [23] concerns Staphylococcus aureus. Put plainly: Antimicrobial activity against Staphylococcus aureus DSM 25923 assessed per disc after 24 hrs by resazurin dye-based microtiter-plate assay. The class given is functional. Summed up:
as §1

Series [24] concerns Escherichia coli. The series can be described thus: Antimicrobial activity against Escherichia coli DSM 8579 assessed as growth inhibition at 7 ug per disc after 24 to 48 hrs (reference value: 0 millimeter). The conditions noted are these: read-out: DIZ. The class given is functional.
Series [25] deals with Bacillus cereus. The series can be described thus: Antimicrobial activity against Bacillus cereus DSM 4384 assessed as growth inhibition at 7 ug per disc after 24 to 48 hrs (reference value: 0 millimeter). Type of series: functional. Conditions: read-out: DIZ.
Series [26] deals with Bacillus cereus. The series can be described thus: Antimicrobial activity against Bacillus cereus DSM 4313 assessed as growth inhibition at 7 ug per disc after 24 to 48 hrs (reference value: 0 millimeter). The conditions noted are these: read-out: DIZ. Type of series: functional.
Series [27] concerns Pseudomonas aeruginosa. The series can be described thus: Antimicrobial activity against Pseudomonas aeruginosa DSM 50071 assessed as growth inhibition at 7 ug per disc after 24 to 48 hrs (reference value: 0 millimeter). The class given is functional. The conditions noted are these: read-out: DIZ.
Series [28] relates to Staphylococcus aureus. Put plainly: Antimicrobial activity against Staphylococcus aureus DSM 25923 assessed as growth inhibition at 7 ug per disc after 24 to 48 hrs (reference value: 0 millimeter). Type of series: functional. Conditions: read-out: DIZ.

Take `O=C1CCc2ccc(O[C@@H]3O[C@H](CO)[C@@H](O)[C@H](O)[C@H]3O)c(c2)-c2cc(ccc2O)C[C@@H](O)[C@H](O)[C@H]1O` (mixture of isomers): the figures for the inhibition in the series on Plasma [1] and in the series with Plasma [2] were 14.7% and 23.3%, respectively. Further, the Activity result (in the series with A549; in series [3]) was “Non-Toxic” in each case. Also, the zone of inhibition at 10 µg/disc in the series with Escherichia coli [4], in the series with Bacillus cereus [5], in the series on Bacillus cereus [6], in the series with Pseudomonas aeruginosa [7] and in the series on Staphylococcus aureus [8] was 0 mm each time. The zone of inhibition at 20 µg/disc in the series with Escherichia coli [9], with Bacillus cereus [10], with Bacillus cereus [11], with Pseudomonas aeruginosa [12] and with Staphylococcus aureus [13] was 0 mm throughout. For the same compound, the zone of inhibition at 40 µg/disc in the series on Bacillus cereus [14] amounted to 0 mm; in the series on Escherichia coli [15], 0 mm; in the series on Bacillus cereus [16], 5 mm; in the series with Pseudomonas aeruginosa [17], 9 mm; with Staphylococcus aureus [18] it was 11.3 mm. Further, the MIC with Bacillus cereus [19] stood at 30 µg; against Bacillus cereus [20], 50 µg; in the series on Escherichia coli [21], 50 µg; against Pseudomonas aeruginosa [22], 30 µg; with Staphylococcus aureus [23], 30 µg.

As for `O=C1CCc2ccc(O)c(c2)-c2cc(ccc2O)C[C@@H](O)[C@H](O)[C@H]1O` (mixture of isomers), the inhibition in the series with Plasma [1] turned out to be 32.2%; in the series on Plasma [2] it was 24.4%. Also, the Activity entry (in the series on A549; in series [3]) was “Non-Toxic” in each case. Further, the zone of inhibition at 10 µg/disc was determined as 9.33 mm with Escherichia coli [4]; 5 mm in the series on Bacillus cereus [5]; 5 mm in the series on Bacillus cereus [6]; 4.67 mm in the series with Pseudomonas aeruginosa [7]; 0 mm with Staphylococcus aureus [8]. The zone of inhibition at 20 µg/disc in the series with Escherichia coli [9] came to 9.67 mm; in the series on Bacillus cereus [10] it was 5 mm; in the series on Bacillus cereus [11] it was 5 mm; in the series on Pseudomonas aeruginosa [12] it was 4.67 mm; in the series with Staphylococcus aureus [13], 0 mm. Besides, the zone of inhibition at 40 µg/disc is 10.7 mm with Bacillus cereus [14]; 11.7 mm in the series with Escherichia coli [15]; 10.7 mm with Bacillus cereus [16]; 10.7 mm with Pseudomonas aeruginosa [17]; 5.67 mm in the series with Staphylococcus aureus [18]. The MIC amounted to 4 µg with Bacillus cereus [19]; 4 µg against Bacillus cereus [20]; 10 µg against Escherichia coli [21]; 10 µg in the series on Pseudomonas aeruginosa [22]; 30 µg with Staphylococcus aureus [23].

Consider `CN(C)[C@@H]1C(O)=C(C(N)=O)C(=O)[C@@]2(O)C(O)=C3C(=O)c4c(O)cccc4[C@@](C)(O)[C@H]3C[C@@H]12` [TETRACYCLINE], for which the zone of inhibition at 7 µg/disc worked out at 12.7 mm in the series with Escherichia coli [24]; 8.67 mm with Bacillus cereus [25]; 10.3 mm with Bacillus cereus [26]; 9.67 mm in the series with Pseudomonas aeruginosa [27]; 11.3 mm in the series on Staphylococcus aureus [28].
